Measurements as given in ChEMBL document CHEMBL2384957, “Synthesis and antimicrobical evaluation of a novel class of 1,3,4-thiadiazole: derivatives bearing 1,2,4-triazolo[1,5-a]pyrimidine moiety” (2013).
≈ marks a conversion by molar mass, not a printed value.

Experiments:
Type in all cases: functional
Bacillus spizizenii = experiment: Antibacterial activity against Bacillus subtilis ATCC 6633 assessed as growth inhibition after 24 hrs by two-fold serial dilution method; conditions: ATCC 6633, 24 h
In short: (§1)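 MICs were determined by two-fold serial dilution in nutrient broth, following CLSI. The inoculum came from 24 h bacterial cultures on nutrient agar at 37 ± 1 °C and was adjusted in sterile saline to 1×10⁴–10⁵ CFU/mL. Tubes were incubated at 37 ± 1 °C. MIC was read visually after 24 h, with kanamycin as the reference standard.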

[1] = Antifungal activity against Physalospora pyricola assessed as inhibition of mycelia elongation rate at 50 ppm after 48 hrs relative to control; conditions: Botryosphaeria berengeriana
In short: (§2)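 This was a mycelial growth assay on potato glucose agar. Samples were dissolved in DMF at 500 mg/L (stock), and 1 part solution was mixed with 9 parts thawed medium at 50 °C before plating. Solidified plates were inoculated with a 4 mm mycelium disk, inverted and incubated at 28 °C for 48 h. Medium without sample served as blank. Mycelial elongation radius was measured, in triplicate.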

Fusarium oxysporum = experiment: Antifungal activity against Fusarium oxysporum assessed as inhibition of mycelia elongation rate at 50 ppm after 48 hrs relative to control; in short: as §2
Staphylococcus aureus = experiment: Antibacterial activity against Staphylococcus aureus ATCC 6538 assessed as growth inhibition after 24 hrs by two-fold serial dilution method; conditions: ATCC 6538, 24 h; in short: as §1
Rhizoctonia solani = experiment: Antifungal activity against Rhizoctonia solani assessed as inhibition of mycelia elongation rate at 50 ppm after 48 hrs relative to control; in short: as §2
[2] = Antifungal activity against Gibberella saubinettii assessed as inhibition of mycelia elongation rate at 50 ppm after 48 hrs relative to control; conditions: Fusarium graminearum
In short: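 Poisoned-agar mycelial growth test: sample dissolved in DMF at 500 mg/L, 1 mL mixed into 9 mL thawed potato glucose agar at 50 °C and poured into plates. A 4 mm mycelium disk was placed on each plate, inverted, incubated 28 °C for 48 h. Mycelial elongation radius (mm) measured against a sample-free medium blank; three replicates.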

Pseudomonas fluorescens = experiment: Antibacterial activity against Pseudomonas fluorescens ATCC 13525 assessed as growth inhibition after 24 hrs by two-fold serial dilution method; conditions: ATCC 13525, 24 h; in short: as §1
Cercospora beticola = experiment: Antifungal activity against Cercospora beticola assessed as inhibition of mycelia elongation rate at 50 ppm after 48 hrs relative to control; in short: as §2
Escherichia coli = experiment: Antibacterial activity against Escherichia coli ATCC 35218 assessed as growth inhibition after 24 hrs by two-fold serial dilution method; conditions: ATCC 35218, 24 h; in short: as §1

Structure (SMILES)	MIC (Bacillus spizizenii)	inhibition [1]	inhibition at 50 ppm (Fusarium oxysporum)	MIC (Staphylococcus aureus)	inhibition at 50 ppm (Rhizoctonia solani)	inhibition [2]	MIC (Pseudomonas fluorescens)	inhibition at 50 ppm (Cercospora beticola)	MIC (Escherichia coli)
Cc1cc(C)n2nc(SCc3nnc(SCc4cc(F)cc(F)c4)s3)nc2n1	50 µg/mL (≈ 115 µM)	68%	38%	> 100 µg/mL	75%	41%	12.5 µg/mL (≈ 28.6 µM)	61%	25 µg/mL (≈ 57.3 µM)
Cc1cc(C)n2nc(SCc3nnc(SCc4ccccc4Cl)s3)nc2n1	> 100 µg/mL	77%	40%	> 100 µg/mL	61%	45%	100 µg/mL (≈ 230 µM)	43%	12.5 µg/mL (≈ 28.7 µM)
Cc1cc(C)n2nc(SCc3nnc(SCc4cccc(F)c4)s3)nc2n1	> 100 µg/mL	71%	45%	> 100 µg/mL	60%	17%	50 µg/mL (≈ 119 µM)	41%	12.5 µg/mL (≈ 29.9 µM)
Cc1cc(C)n2nc(SCc3nnc(SCc4cccc(Cl)c4)s3)nc2n1	50 µg/mL (≈ 115 µM)	66%	57%	> 100 µg/mL	53%	15%	100 µg/mL (≈ 230 µM)	57%	25 µg/mL (≈ 57.5 µM)
COC(=O)Nc1nc2ccccc2[nH]1 [CARBENDAZIM]	–	74%	48%	–	62%	75%	–	66%	–
Cc1cc(C)n2nc(SCc3nnc(SCc4ccccc4F)s3)nc2n1	> 100 µg/mL	78%	55%	> 100 µg/mL	68%	45%	25 µg/mL (≈ 59.7 µM)	39%	12.5 µg/mL (≈ 29.9 µM)
Cc1cc(C)n2nc(SCc3nnc(SCc4ccccc4C)s3)nc2n1	> 100 µg/mL	73%	50%	> 100 µg/mL	55%	48%	25 µg/mL (≈ 60.3 µM)	36%	12.5 µg/mL (≈ 30.2 µM)
Cc1cc(C)n2nc(SCc3nnc(SCc4cccc(Br)c4)s3)nc2n1	12.5 µg/mL (≈ 26.1 µM)	58%	56%	> 100 µg/mL	67%	47%	50 µg/mL (≈ 104 µM)	77%	50 µg/mL (≈ 104 µM)
Cc1cc(C)n2nc(SCc3nnc(SCc4ccc(F)cc4)s3)nc2n1	50 µg/mL (≈ 119 µM)	79%	42%	> 100 µg/mL	55%	18%	50 µg/mL (≈ 119 µM)	60%	12.5 µg/mL (≈ 29.9 µM)
Cc1cc(C)n2nc(SCc3nnc(SCc4ccccc4Br)s3)nc2n1	> 100 µg/mL	75%	40%	> 100 µg/mL	63%	44%	25 µg/mL (≈ 52.1 µM)	45%	12.5 µg/mL (≈ 26.1 µM)
C=Cc1ccc(CSc2nnc(CSc3nc4nc(C)cc(C)n4n3)s2)cc1	50 µg/mL (≈ 117 µM)	72%	42%	12.5 µg/mL (≈ 29.3 µM)	50%	78%	100 µg/mL (≈ 234 µM)	54%	12.5 µg/mL (≈ 29.3 µM)
OCC1=C[C@H](N[C@H]2C[C@H](CO)[C@@H](O[C@@H]3O[C@H](CO)[C@@H](O)[C@H](O)[C@H]3O)[C@H](O)[C@H]2O)[C@H](O)[C@@H](O)[C@@H]1O [VALIDAMYCIN]	–	47%	35%	–	75%	37%	–	42%	–
NC[C@H]1O[C@H](O[C@H]2[C@H](O)[C@@H](O[C@H]3O[C@H](CO)[C@@H](O)[C@H](N)[C@H]3O)[C@H](N)C[C@@H]2N)[C@H](O)[C@@H](O)[C@@H]1O [KANAMYCIN]	0.78 µg/mL (≈ 1.61 µM)	–	–	3.13 µg/mL (≈ 6.46 µM)	–	–	3.13 µg/mL (≈ 6.46 µM)	–	1.56 µg/mL (≈ 3.22 µM)
CC(C)(C)C(=O)C(Oc1ccc(Cl)cc1)n1cncn1 (centres undefined) [TRIADIMEFON]	–	55%	37%	–	40%	81%	–	35%	–
Cc1cc(C)n2nc(SCc3nnc(SCc4ccc(C)c([N+](=O)[O-])c4)s3)nc2n1	12.5 µg/mL (≈ 27.2 µM)	68%	40%	> 100 µg/mL	89%	41%	12.5 µg/mL (≈ 27.2 µM)	78%	25 µg/mL (≈ 54.4 µM)
Cc1cc(C)n2nc(SCc3nnc(SCc4ccc(F)cc4F)s3)nc2n1	25 µg/mL (≈ 57.3 µM)	86%	56%	25 µg/mL (≈ 57.3 µM)	79%	64%	12.5 µg/mL (≈ 28.6 µM)	64%	3.13 µg/mL (≈ 7.17 µM)
Cc1cc(C)n2nc(SCc3nnc(SCc4ccc(Br)cc4F)s3)nc2n1	50 µg/mL (≈ 101 µM)	82%	38%	> 100 µg/mL	75%	35%	12.5 µg/mL (≈ 25.1 µM)	62%	6.25 µg/mL (≈ 12.6 µM)
COc1cccc(CSc2nnc(CSc3nc4nc(C)cc(C)n4n3)s2)c1	50 µg/mL (≈ 116 µM)	69%	44%	12.5 µg/mL (≈ 29 µM)	49%	67%	> 100 µg/mL	62%	25 µg/mL (≈ 58.1 µM)
Cc1cc(C)n2nc(SCc3nnc(SCc4c(F)cccc4F)s3)nc2n1	50 µg/mL (≈ 115 µM)	73%	36%	> 100 µg/mL	83%	33%	6.25 µg/mL (≈ 14.3 µM)	60%	12.5 µg/mL (≈ 28.6 µM)
Cc1cc(C)n2nc(SCc3nnc(SCc4cccc([N+](=O)[O-])c4)s3)nc2n1	25 µg/mL (≈ 56.1 µM)	63%	28%	25 µg/mL (≈ 56.1 µM)	64%	64%	25 µg/mL (≈ 56.1 µM)	70%	25 µg/mL (≈ 56.1 µM)
Cc1cccc(CSc2nnc(CSc3nc4nc(C)cc(C)n4n3)s2)c1	> 100 µg/mL	72%	55%	> 100 µg/mL	54%	45%	50 µg/mL (≈ 121 µM)	43%	12.5 µg/mL (≈ 30.2 µM)
Cc1cc(C)n2nc(SCc3nnc(SCc4ccc(Br)cc4)s3)nc2n1	> 100 µg/mL	76%	62%	> 100 µg/mL	51%	25%	100 µg/mL (≈ 209 µM)	43%	12.5 µg/mL (≈ 26.1 µM)
Cc1ccc(CSc2nnc(CSc3nc4nc(C)cc(C)n4n3)s2)cc1	> 100 µg/mL	74%	65%	> 100 µg/mL	57%	32%	50 µg/mL (≈ 121 µM)	38%	12.5 µg/mL (≈ 30.2 µM)
Cc1ccc(CSc2nnc(CSc3nc4nc(C)cc(C)n4n3)s2)c([N+](=O)[O-])c1	25 µg/mL (≈ 54.4 µM)	78%	54%	25 µg/mL (≈ 54.4 µM)	80%	66%	1.56 µg/mL (≈ 3.39 µM)	64%	12.5 µg/mL (≈ 27.2 µM)
